Tests used:
Format in all cases: functional, cell-based
MCF7 = experiment: Cytotoxicity against human MCF7 cells after 24 to 48 hrs by MTT assay
SH-SY5Y = experiment: Cytotoxicity against human SH-SY5Y cells after 24 to 48 hrs by MTT assay
In short: (§1)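 Treatment began 24 h after seeding. Compounds were dissolved in DMSO and diluted in DMEM to final 1, 5, 10, 20 and 40 μM, then incubated 24 or 48 h. MTT (0.5 mg/ml) was added for 3 h at 37 °C, formazan dissolved in DMSO, and absorbance read at 595 nm. Each assay was run in triplicate. IC50 came from nonlinear regression of a sigmoid dose-response curve, accepted when R^2 >0.95.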

HepG2 = experiment: Cytotoxicity against human HepG2 cells after 24 to 48 hrs by MTT assay; in short: as §1
NCI-H460 = experiment: Cytotoxicity against human H460 cells after 24 to 48 hrs by MTT assay; in short: as §1

COc1cc(/C=C/C(=O)/C=C/c2nc3ccccc3n2C)ccc1O
IC50 (MCF7): 3.7 µM
IC50 (SH-SY5Y): 4.7 µM
IC50 (HepG2): 2.9 µM
IC50 (NCI-H460): 7 µM

COc1cc(/C=C/C(=O)/C=C/c2nc3cc(C)ccc3n2C)ccc1O
IC50 (MCF7): 4.5 µM
IC50 (SH-SY5Y): 4.7 µM
IC50 (HepG2): 4.2 µM
IC50 (NCI-H460): 7.7 µM

COc1cc(/C=C/C(=O)/C=C/c2nc3c(C)cccc3n2C)ccc1O
IC50 (MCF7): 3.5 µM
IC50 (SH-SY5Y): 1 µM
IC50 (HepG2): 1.9 µM
IC50 (NCI-H460): 3 µM

COc1cc(/C=C/C(=O)/C=C/c2nc3c(C)c(C)ccc3n2C)ccc1O
IC50 (MCF7): 14.1 µM
IC50 (SH-SY5Y): 19 µM
IC50 (HepG2): 8.5 µM
IC50 (NCI-H460): 31.9 µM

COc1ccc2c(c1)nc(/C=C/C(=O)/C=C/c1ccc(O)c(OC)c1)n2C
IC50 (MCF7): 3.9 µM
IC50 (SH-SY5Y): 4.8 µM
IC50 (HepG2): 3.8 µM
IC50 (NCI-H460): 12.7 µM

COc1cc(/C=C/C(=O)/C=C/c2nc3cc(Cl)ccc3n2C)ccc1O
IC50 (MCF7): 4.4 µM
IC50 (SH-SY5Y): 4.7 µM
IC50 (HepG2): 4 µM
IC50 (NCI-H460): 8.9 µM

COc1cc(/C=C/C(=O)/C=C/c2nc3cc([N+](=O)[O-])ccc3n2C)ccc1O
IC50 (MCF7): 3.7 µM
IC50 (SH-SY5Y): 4.6 µM
IC50 (HepG2): 3.7 µM
IC50 (NCI-H460): 6.7 µM

COc1cc(/C=C/C(=O)/C=C/c2nc3cc(O)ccc3n2C)ccc1O
IC50 (MCF7): 2.9 µM
IC50 (SH-SY5Y): 4.8 µM
IC50 (HepG2): 3.6 µM
IC50 (NCI-H460): 7.6 µM

COc1ccc(/C=C/C(=O)/C=C/c2nc3ccccc3n2C)cc1O
IC50 (MCF7): 3.6 µM
IC50 (SH-SY5Y): 4.8 µM
IC50 (HepG2): 2.9 µM
IC50 (NCI-H460): 6.9 µM

COc1ccc(/C=C/C(=O)/C=C/c2nc3cc(C)ccc3n2C)cc1O
IC50 (MCF7): 3.6 µM
IC50 (SH-SY5Y): 4.8 µM
IC50 (HepG2): 3.3 µM
IC50 (NCI-H460): 7.7 µM

COc1ccc(/C=C/C(=O)/C=C/c2nc3c(C)cccc3n2C)cc1O
IC50 (MCF7): 7.4 µM
IC50 (SH-SY5Y): 19.1 µM
IC50 (HepG2): 14.7 µM
IC50 (NCI-H460): 25.4 µM

COc1ccc(/C=C/C(=O)/C=C/c2nc3c(C)c(C)ccc3n2C)cc1O
IC50 (MCF7): 3.5 µM
IC50 (SH-SY5Y): 4.8 µM
IC50 (HepG2): 3.9 µM
IC50 (NCI-H460): 7.3 µM

COc1ccc2c(c1)nc(/C=C/C(=O)/C=C/c1ccc(OC)c(O)c1)n2C
IC50 (MCF7): 3.7 µM
IC50 (SH-SY5Y): 4.8 µM
IC50 (HepG2): 4.2 µM
IC50 (NCI-H460): 11.7 µM

COc1ccc(/C=C/C(=O)/C=C/c2nc3cc(Cl)ccc3n2C)cc1O
IC50 (MCF7): 3.5 µM
IC50 (SH-SY5Y): 4.8 µM
IC50 (HepG2): 4.1 µM
IC50 (NCI-H460): 7.3 µM

COc1ccc(/C=C/C(=O)/C=C/c2nc3cc([N+](=O)[O-])ccc3n2C)cc1O
IC50 (MCF7): 4.8 µM
IC50 (SH-SY5Y): 8.1 µM
IC50 (HepG2): 4.6 µM
IC50 (NCI-H460): 10.5 µM

COc1ccc(/C=C/C(=O)/C=C/c2nc3cc(O)ccc3n2C)cc1O
IC50 (MCF7): 1.9 µM
IC50 (SH-SY5Y): 4.6 µM
IC50 (HepG2): 3.7 µM
IC50 (NCI-H460): 7.2 µM

COc1cc(/C=C/C(=O)CC(=O)/C=C/c2ccc(O)c(OC)c2)ccc1O [CURCUMIN]
IC50 (MCF7): 49.8 µM
IC50 (SH-SY5Y): 105 µM
IC50 (HepG2): 87.5 µM
IC50 (NCI-H460): 51.3 µM

CC(=O)O[C@H]1C(=O)[C@@]2(C)[C@H]([C@H](OC(=O)c3ccccc3)[C@]3(O)C[C@H](OC(=O)[C@H](O)[C@@H](NC(=O)c4ccccc4)c4ccccc4)C(C)=C1C3(C)C)[C@]1(OC(C)=O)CO[C@@H]1C[C@@H]2O [PACLITAXEL]
IC50 (SH-SY5Y): 0.004 µM
IC50 (HepG2): 0.007 µM
IC50 (NCI-H460): 0.008 µM
